Test results taken from the array DNA melting data of Ke et al. (doi:10.1101/2024.01.08.574731).

Legend:
[1] = folding enthalpy; higher = less favourable; fluorescence melt of hairpins on a sequencing array, two-state fit; settings: sodium 0.088 M
How it was run: (§1)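 Bootstrapped two-state fits yielded melting temperature and folding enthalpy for library hairpins. Cy3 fluorescence, with annealed Cy3 and quencher oligos, was imaged on a sequenced MiSeq flow cell in 50 mM Na-HEPES pH 8.0, 25 mM NaCl in 2.5 °C steps up to 60 °C, and normalised to pre-quench Cy3 and to control constructs. Four replicates were combined by inverse variance, and fitted temperatures were raised by 9.35 °C to match UV melts.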

[2] = melting temperature; fluorescence melt of hairpins on a sequencing array, two-state fit, raised by 9.35 °C to match UV melts; settings: sodium 0.088 M
How it was run: as §1

Row | Sequence | folding enthalpy [1] | Tm [2]
1 | GCCGGCGAAAGCCAAGGC ((((((....)))..))) | -22.8 kcal/mol | 65.3 °C
2 | GCCGGCGAAAGCCCTGGC ((((((....)))..))) | -16.2 kcal/mol | 56.6 °C
3 | GCCGGCGAAAGCCTCGGC ((((((....)))..))) | -19.9 kcal/mol | 53.3 °C
4 | GCCGGCGGAAACGCCAGC ((.((((....)))).)) | -15.4 kcal/mol | 58.5 °C
5 | GCCGGCTCGAAAGAGGGC (((..(((....)))))) | -19.2 kcal/mol | 46.9 °C
6 | GCCGGGACGAAAGTCGGC (((..(((....)))))) | -29.8 kcal/mol | 60.9 °C
7 | GCCGGGCGAAAGCACTGC ((.(.((....)).).)) | -18.6 kcal/mol | 50.8 °C
8 | GCCGGGCGAAAGCAGGGC (((..((....))..))) | -29 kcal/mol | 62.2 °C
9 | GCCGGGCGAAAGCATGGC (((..((....))..))) | -26.8 kcal/mol | 64.9 °C
10 | GCCGGGCGAAAGCCCAGC ((.((((....)))).)) | -15.8 kcal/mol | 64.8 °C
11 | GCCGGGCGAAAGCCCCGC ((.((((....)))).)) | -16.2 kcal/mol | 54.4 °C
12 | GCCGGGCGAAAGCCCTGC ((.((((....)))).)) | -14.9 kcal/mol | 57.2 °C
13 | GCCGGGCGAAAGCCGAGC ((..(((....)))..)) | -14.8 kcal/mol | 57.4 °C
14 | GCCGGGCGAAAGCCGTGC ((..(((....)))..)) | -13.7 kcal/mol | 50.2 °C
15 | GCCGGGCGAAAGCGTGGC (((..((....))..))) | -36.4 kcal/mol | 65.9 °C
16 | GCCGGGCGAAAGCTAGGC (((..((....))..))) | -34.4 kcal/mol | 66.6 °C
17 | GCCGGGGGAAACCCCGAC (.(((((....))))).) | -13.2 kcal/mol | 51.8 °C
18 | GCCGTACCGAAAGGTGGC (((..(((....)))))) | -25.1 kcal/mol | 53.8 °C
19 | GCCGTACGAAAGTAAGGC (((.(((....))).))) | -36.6 kcal/mol | 60.1 °C
20 | GCCGTAGCGAAAGCTGGC (((..(((....)))))) | -31.5 kcal/mol | 55.6 °C
21 | GCCGTAGGAAACTGCGGC ((((.((....)).)))) | -37.3 kcal/mol | 61.6 °C
22 | GCCGTCGAAAGACAAGGC ((((((....)))..))) | -32.8 kcal/mol | 55.2 °C
23 | GCCGTCGAAAGACAGGC ((((((....))).))) | -27 kcal/mol | 65.2 °C

Row | Sequence | folding enthalpy [1] | Tm [2]
24 | GCCGTCGAAAGACATGGC ((((((....)))..))) | -23.9 kcal/mol | 52.1 °C
25 | GCCGTCGAAAGACTGGC ((((((....))).))) | -33.4 kcal/mol | 56.4 °C
26 | GCCGTCGGAAACAACGGC (((((.(....).))))) | -47.5 kcal/mol | 53.9 °C
27 | GCCGTCGGAAACGACAGC ((.((((....)))).)) | -16.6 kcal/mol | 53 °C
28 | GCCGTGACGAAAGTCGGC (((..(((....)))))) | -23.3 kcal/mol | 57.1 °C
29 | GCCGTGCGAAAGCATAGC ((..(((....)))..)) | -13.6 kcal/mol | 43.3 °C
30 | GCCGTGCGAAAGCATTGC ((..(((....)))..)) | -12.6 kcal/mol | 43.2 °C
31 | GCCGTGCGAAAGCGGGGC (((..((....))..))) | -34.8 kcal/mol | 67.3 °C
32 | GCCGTGGGAAACCATGGC (((.(((....))).))) | -43.5 kcal/mol | 59.4 °C
33 | GCCGTGGGAAACTGCGGC ((((..(....)..)))) | -28.5 kcal/mol | 53.9 °C
34 | GCCGTTGCGAAAGCAGGC (((..(((....)))))) | -31.7 kcal/mol | 62.3 °C
35 | GCCGTTGGAAACAACGAC (.(((((....))))).) | -16.9 kcal/mol | 46.2 °C
36 | GCCTAACCGAAAGGTGGC (((..(((....)))))) | -23.2 kcal/mol | 53.2 °C
37 | GCCTACCCGAAAGGGGGC (((..(((....)))))) | -17.3 kcal/mol | 52.4 °C
38 | GCCTACCGAAAGGTCGGC (((.(((....))).))) | -39.7 kcal/mol | 56.5 °C
39 | GCCTACGAAAGTACAGGC ((((((....)))..))) | -30.7 kcal/mol | 47.7 °C
40 | GCCTACGAAAGTACCGGC ((((((....)))..))) | -25.6 kcal/mol | 36.9 °C
41 | GCCTACGAAAGTACGGGC ((((((....)))..))) | -27.2 kcal/mol | 46.3 °C
42 | GCCTACGAAAGTACTGGC ((((((....)))..))) | -24.4 kcal/mol | 40.2 °C
43 | GCCTACGAAAGTATAGGC ((((((....)))..))) | -25.5 kcal/mol | 49.3 °C
44 | GCCTACGGAAACGTAGAC (.(((((....))))).) | -18.1 kcal/mol | 41.8 °C
45 | GCCTAGCGAAAGCAAGGC ((((.((....)).)))) | -29.3 kcal/mol | 67.2 °C
